One assay concerns PC-3. Put plainly: Antiproliferative activity against human PC3 cells at 10 uM after 72 hrs by MTS assay. In kind it is functional. The following applies: PC-3, 72 h.
The subject of another assay is HT-29. The assay is described as follows: Antiproliferative activity against human HT-29 cells at 10 uM after 72 hrs by MTS assay. In kind it is functional. To be noted: HT-29, 72 h. The gist of the method: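 Single-concentration test at 10 μM, with compound in <0.1% DMSO. Cells were plated at 3000/well in triplicate, given a 24 h pre-incubation, then treated for 72 h at 37 °C, 5% CO2. Growth inhibition (%) was read by MTS. HT29 was grown in DMEM + Glutamax-I with 10% FBS. Mean of at least three independent experiments.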

A further assay has as its system MCF7. Put plainly: Antiproliferative activity against human MCF7 cells at 10 uM after 72 hrs by MTS assay. The following applies: MCF7, 72 h. In kind it is functional.
The target of assay [1] is Epidermal growth factor receptor (Homo sapiens, UniProt P00533). Put plainly: Inhibition of human EGFR expressed in human A431 cells using poly(Glu4/Tyr) and [gamma32P]ATP as substrate after 1 hr by scintillation counting. The arrangement: species or system A-431.
Epidermal growth factor receptor, sequence (P00533 whole entry): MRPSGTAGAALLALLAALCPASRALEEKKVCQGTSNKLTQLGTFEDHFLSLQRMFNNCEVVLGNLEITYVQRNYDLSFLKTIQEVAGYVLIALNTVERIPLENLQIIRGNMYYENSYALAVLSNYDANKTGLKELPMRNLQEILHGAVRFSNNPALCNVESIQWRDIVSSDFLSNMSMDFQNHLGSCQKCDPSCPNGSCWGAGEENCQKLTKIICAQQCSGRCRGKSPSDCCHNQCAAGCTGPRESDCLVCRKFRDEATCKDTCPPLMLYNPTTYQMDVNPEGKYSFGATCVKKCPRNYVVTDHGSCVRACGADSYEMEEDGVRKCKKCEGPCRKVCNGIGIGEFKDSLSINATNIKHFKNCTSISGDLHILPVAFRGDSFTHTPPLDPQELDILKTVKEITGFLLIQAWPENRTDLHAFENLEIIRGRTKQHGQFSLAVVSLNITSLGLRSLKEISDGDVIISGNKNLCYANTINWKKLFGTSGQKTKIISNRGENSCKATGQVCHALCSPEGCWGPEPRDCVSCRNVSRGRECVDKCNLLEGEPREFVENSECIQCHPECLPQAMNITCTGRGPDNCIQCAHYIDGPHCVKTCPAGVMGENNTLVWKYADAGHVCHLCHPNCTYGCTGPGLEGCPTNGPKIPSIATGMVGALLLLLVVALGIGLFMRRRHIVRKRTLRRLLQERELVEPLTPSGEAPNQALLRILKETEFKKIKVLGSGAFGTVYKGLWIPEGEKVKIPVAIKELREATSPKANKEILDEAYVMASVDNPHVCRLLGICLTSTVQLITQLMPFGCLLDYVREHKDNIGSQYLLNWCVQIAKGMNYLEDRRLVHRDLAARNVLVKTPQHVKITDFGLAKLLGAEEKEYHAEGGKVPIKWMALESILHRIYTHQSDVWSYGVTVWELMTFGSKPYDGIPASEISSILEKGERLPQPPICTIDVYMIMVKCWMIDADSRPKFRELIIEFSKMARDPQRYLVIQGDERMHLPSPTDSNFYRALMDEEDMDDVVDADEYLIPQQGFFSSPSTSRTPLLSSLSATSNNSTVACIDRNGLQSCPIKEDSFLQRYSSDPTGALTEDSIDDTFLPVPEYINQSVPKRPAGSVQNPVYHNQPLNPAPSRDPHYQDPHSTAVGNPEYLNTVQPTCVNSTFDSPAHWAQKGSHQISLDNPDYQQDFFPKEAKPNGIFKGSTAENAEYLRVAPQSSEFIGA
Assay [2] deals with Vascular endothelial growth factor receptor 2 (Homo sapiens, UniProt P35968). The assay is described as follows: Inhibition of recombinant human VEGFR-2 using poly(Glu4/Tyr) and [gamma32P]ATP as substrate after 1 hr by scintillation counting.
Vascular endothelial growth factor receptor 2, sequence (P35968 whole entry): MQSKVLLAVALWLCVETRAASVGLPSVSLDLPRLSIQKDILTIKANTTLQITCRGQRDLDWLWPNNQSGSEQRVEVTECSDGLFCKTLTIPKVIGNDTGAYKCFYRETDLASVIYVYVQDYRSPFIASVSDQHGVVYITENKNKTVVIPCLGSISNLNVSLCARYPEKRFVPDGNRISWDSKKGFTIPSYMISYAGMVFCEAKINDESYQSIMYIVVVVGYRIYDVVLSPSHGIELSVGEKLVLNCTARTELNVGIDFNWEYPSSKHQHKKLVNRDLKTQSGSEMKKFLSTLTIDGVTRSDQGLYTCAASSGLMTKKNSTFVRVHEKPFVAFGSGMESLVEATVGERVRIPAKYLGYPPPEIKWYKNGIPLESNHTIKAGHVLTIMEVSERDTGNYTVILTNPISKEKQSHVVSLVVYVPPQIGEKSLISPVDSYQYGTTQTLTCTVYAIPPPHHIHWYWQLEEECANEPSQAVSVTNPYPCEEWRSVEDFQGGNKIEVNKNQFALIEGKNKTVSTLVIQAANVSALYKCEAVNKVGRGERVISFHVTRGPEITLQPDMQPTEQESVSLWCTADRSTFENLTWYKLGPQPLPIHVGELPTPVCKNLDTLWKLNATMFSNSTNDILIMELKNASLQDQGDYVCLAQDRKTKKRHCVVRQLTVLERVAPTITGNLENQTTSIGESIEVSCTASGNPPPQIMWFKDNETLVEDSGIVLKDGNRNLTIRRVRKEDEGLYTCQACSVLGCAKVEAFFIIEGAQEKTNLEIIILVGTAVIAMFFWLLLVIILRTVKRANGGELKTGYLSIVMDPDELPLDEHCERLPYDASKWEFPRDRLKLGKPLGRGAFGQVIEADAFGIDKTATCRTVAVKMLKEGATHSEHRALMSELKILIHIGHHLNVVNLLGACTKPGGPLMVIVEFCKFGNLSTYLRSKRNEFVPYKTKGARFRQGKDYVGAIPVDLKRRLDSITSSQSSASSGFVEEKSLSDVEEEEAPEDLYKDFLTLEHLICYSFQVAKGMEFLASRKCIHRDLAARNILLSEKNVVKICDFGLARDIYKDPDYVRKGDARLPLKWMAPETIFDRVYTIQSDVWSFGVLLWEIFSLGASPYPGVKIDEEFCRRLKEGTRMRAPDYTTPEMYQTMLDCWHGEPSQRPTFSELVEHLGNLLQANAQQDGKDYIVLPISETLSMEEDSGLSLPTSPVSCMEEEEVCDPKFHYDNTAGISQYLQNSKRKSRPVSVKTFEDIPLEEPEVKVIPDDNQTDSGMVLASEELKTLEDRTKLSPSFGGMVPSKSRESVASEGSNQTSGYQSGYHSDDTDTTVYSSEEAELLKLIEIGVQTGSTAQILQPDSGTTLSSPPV

Molecules are shown by their SMILES. Bounds are passed on as bounds.

With `COc1cc2ncnc(Nc3ccc(Br)cc3F)c2cc1OC`, the figures for the inhibition at 10 µM in the assay on PC-3, with HT-29 and with MCF7 were 1%, 0% and 31%, respectively.
For the molecule `COC(=O)Nc1ccc(Nc2ncnc3cc(OC)c(OC)cc23)cc1`, the inhibition at 10 µM in the assay with PC-3 turned out to be 2%; in the assay on HT-29, 10%; in the assay on MCF7, 27%.
The like results for `CCOC(=O)Nc1ccc(Nc2ncnc3cc(OC)c(OC)cc23)cc1` were, in that order, 12%, 16% and 6%.
On to `CCNC(=O)Nc1ccc(Nc2ncnc3cc(OC)c(OC)cc23)cc1`, for which the IC50 in assay [1] is greater than 10 µM; in assay [2] it was 4.65 µM. The inhibition at 10 µM was found to be 0% with PC-3, 0% in the assay on HT-29 and 6% in the assay with MCF7.
On to `CCC(=O)Nc1ccc(Nc2ncnc3cc(OC)c(OC)cc23)cc1`, for which the IC50 in assay [1] is greater than 10 µM.
Regarding `CCCC(=O)Nc1ccc(Nc2ncnc3cc(OC)c(OC)cc23)cc1C`, the IC50 in assay [2] is 4 µM. Also, the values for the inhibition at 10 µM in the assay with PC-3, with HT-29 and with MCF7 were 0%, 0% and 5%, respectively.
As for `COC(=O)Nc1ccc(Nc2ncnc3cc(OC)c(OC)cc23)cc1Cl`, the figures for the inhibition at 10 µM in the assay on PC-3, with HT-29 and in the assay with MCF7 were 19%, 22% and 0%, respectively.
In the case of `CCCOC(=O)Nc1ccc(Nc2ncnc3cc(OC)c(OC)cc23)cc1C`, the figures for the inhibition at 10 µM in the assay on PC-3, with HT-29 and with MCF7 were 6%, 18% and 0%, respectively.
The like results for `CCCCOC(=O)Nc1ccc(Nc2ncnc3cc(OC)c(OC)cc23)cc1C` were, in that order, 4%, 13% and 33%.
For `COc1cc2ncnc(Nc3ccc(NC(=O)OC(C)C)c(C)c3)c2cc1OC`, 5.8 µM corresponded to half-maximal inhibition in assay [1] (IC50).
Regarding `CCCCNC(=O)Nc1ccc(Nc2ncnc3cc(OC)c(OC)cc23)cc1`, the IC50 in assay [1] is greater than 10 µM; in assay [2], 5.8 µM. The figures for the inhibition at 10 µM in the assay with PC-3, with HT-29 and with MCF7 were 14%, 16% and 26%, respectively.
Consider `COc1cccc(NC(=O)Nc2ccc(Nc3ncnc4cc(OC)c(OC)cc34)cc2)c1`, for which, in assay [1], the IC50 is greater than 10 µM.
Take `CCN(CC)CCOc1cc2ncnc(Nc3ccc(NC(=O)OC)c(Cl)c3)c2cc1OC`: the IC50 in assay [1] was greater than 10 µM; in assay [2] it was 5.2 µM. Further, the inhibition at 10 µM with PC-3 was determined as 0%; with HT-29 it was 38%; in the assay on MCF7, 0%.
For `CCN(CC)CCOc1cc2ncnc(Nc3ccc(NC(=O)OC)c(C)c3)c2cc1OC`, the IC50 in assay [1] is greater than 10 µM; in assay [2] it was 6.95 µM. For the same molecule, the inhibition at 10 µM turned out to be 0% in the assay with PC-3, 1% with HT-29 and 0% with MCF7.
For the molecule `CCOC(=O)Nc1ccc(Nc2ncnc3cc(OCCN(CC)CC)c(OC)cc23)cc1C`, the inhibition at 10 µM in the assay with PC-3 is 0%; in the assay on HT-29, 11%; with MCF7, 0%.
As for `CCNC(=O)Nc1ccc(Nc2ncnc3cc(OCCN(CC)CC)c(OC)cc23)cc1`, the figures for the half-maximal inhibitory concentration (IC50) in assay [1] and in assay [2] were greater than 10 µM and 6.6 µM, respectively. Further, the inhibition at 10 µM in the assay on PC-3, with HT-29 and in the assay on MCF7 was 0% throughout.
In the case of `CCOC(=O)Nc1ccc(Nc2ncnc3cc(OC)c(OCCN(CC)CC)cc23)cc1C`, the figures for the inhibition at 10 µM in the assay on PC-3, with HT-29 and in the assay with MCF7 were 0%, 36% and 0%, respectively.
With `COc1cc2ncnc(Nc3ccc(Br)cc3)c2cc1OC`, the IC50 amounted to 3.6 µM in assay [1] and 0.8 µM in assay [2]. Further, the figures for the inhibition at 10 µM with PC-3, in the assay on HT-29 and with MCF7 were 37%, 2% and 42%, respectively.
For `COc1cc2ncnc(Nc3ccccc3)c2cc1OC`, the IC50 was 4.3 µM in assay [1] and 7 µM in assay [2]. In addition, the results for the inhibition at 10 µM in the assay on PC-3, with HT-29 and in the assay on MCF7 were 9%, 0% and 7%, respectively.

The record behind these values is ChEMBL document CHEMBL2016491, “Synthesis and structure-activity relationships of (aryloxy)quinazoline ureas as novel, potent, and selective vascular endothelial growth factor receptor-2 inhibitors” (J Med Chem, 2012).
